Shown are actives, neighbours in structure and some others; about 2.2% of the full set was active somewhere.
E-sel inducer: E-selectin induction in HUVECs, primary screen, imaging, HUVEC, immunofluorescence imaging, single point; hit rate 0.37% among 260,000; normalized: neutral wells 0, TNF-alpha wells 100; activation, % at 7.58 µM; AID 686992, 2013; P16581;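 active = mean E-selectin-positive cell signal at least 10% of the positive control, reached in at least 60% of replicates, without over 20% cell loss; inconclusive = no rule given, readout overlaps actives, possibly toxicity-flagged; inactive = the rest, including those meeting only one limit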
Target sequence (P16581 whole entry, looked up): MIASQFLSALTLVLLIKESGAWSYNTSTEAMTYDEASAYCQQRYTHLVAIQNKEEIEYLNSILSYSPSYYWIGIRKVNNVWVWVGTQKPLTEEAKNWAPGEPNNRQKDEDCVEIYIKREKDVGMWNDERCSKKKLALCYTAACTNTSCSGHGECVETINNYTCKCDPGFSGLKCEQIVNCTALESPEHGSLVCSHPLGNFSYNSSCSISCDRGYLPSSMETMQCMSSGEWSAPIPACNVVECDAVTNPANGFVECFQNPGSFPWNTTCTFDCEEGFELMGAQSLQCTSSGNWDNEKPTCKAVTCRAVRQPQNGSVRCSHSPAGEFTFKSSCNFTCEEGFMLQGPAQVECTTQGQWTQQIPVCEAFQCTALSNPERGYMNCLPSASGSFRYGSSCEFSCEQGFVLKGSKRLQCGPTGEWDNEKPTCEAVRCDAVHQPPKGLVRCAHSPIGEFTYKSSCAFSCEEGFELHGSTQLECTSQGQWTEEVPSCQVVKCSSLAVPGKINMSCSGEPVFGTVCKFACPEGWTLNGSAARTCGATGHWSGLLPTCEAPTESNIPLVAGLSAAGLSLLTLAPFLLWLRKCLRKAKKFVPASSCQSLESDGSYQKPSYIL
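Test system – human umbilical vein endothelial cells (HUVEC), E-selectin induction · Input – 3,000 HUVEC seeded per well · Buffer or medium – EGM-2, gelatin · Compound dosing – single-point compound dose · Detection – immunofluorescence imaging · Measure – percent E-selectin-positive cells · Controls – TNF-alpha high, DMSO low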
C2C12 statin: suppressors of statin myotoxicity in C2C12 myotubes, primary screen, cell-based, single point, plate reader | hit rate 0.78% among 330,000 | rescue of ATP level, % at 7.49 µM | C2C12 myotubes + simvastatin, ATP luminescence, 48 h; scaled: DMSO 0, geranylgeraniol control 100;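 active = mean ATP rescue above about 67%, or every replicate alone reaching that limit, limit read from the data, passing the limit was not always enough; inconclusive = no clear call, values can overlap the other calls; inactive = mean under the limit and some replicate under it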;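 note: myotubes were challenged with 10 µM simvastatin during compound exposure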
DENV2 CPE: inhibitors of DENV2 cytopathic effect, primary screen, cell-based, plate reader, single concentration; DENV2-infected cells, cytopathic effect rescue; CPE inhibition, % at 9.99 µM; hit rate 1.7% among 350,000; in the data active = CPE inhibition above about 20%, passing the limit was not always enough; inconclusive = no clear call, values can overlap the other calls; tested in BHK-21 cells
Each line names hits and unclear results; the compound was inactive in the other large screens; ! = not active in a repeat.

CCOc1ccc(C(=O)Cc2ccc3oc(C(=O)O)cc3c2)c(O)c1	none (no result: E-sel inducer, DENV2 CPE)
C[C@@H]1CN([C@@H](C)CO)C(=O)Cc2cc(NC(=O)NC3CCCCC3)ccc2O[C@@H]1CN(C)Cc1ccc(Cl)c(Cl)c1	DENV2 CPE 59
C=CCn1c(SCC(=O)Nc2cccc(C)c2)nnc1-c1cnccn1	none (no result: E-sel inducer, DENV2 CPE)
C[C@H](CO)N1C[C@H](C)[C@@H](CN(C)S(=O)(=O)c2ccc(F)cc2)Oc2ccc(NC(=O)Cc3cn(C)c4ccccc34)cc2CC1=O	C2C12 statin 102.2
C=CCOC(=O)C1=C[C@@H](c2ccc(C(F)(F)F)cc2)[C@H](CCCO)[C@@H](OCC)O1	DENV2 CPE 36.4!
Cc1ccc(NC(=O)COc2ccc(/C=N/NC(=O)CSCc3ccccc3)cc2)cc1	none (no result: E-sel inducer, DENV2 CPE)
CCCNC(=O)Nc1ccc2c(c1)C(=O)N(C)[C@H]1CC[C@H](CC(=O)Nc3ccccc3F)O[C@@H]1CO2	none
CC(C)C#Cc1cnc2c(c1)C(=O)N([C@@H](C)CO)C[C@@H](C)[C@@H](CN(C)C(=O)CCN1CCCCC1)O2	none (no result: DENV2 CPE)
Cc1ccc(-c2cn(S(=O)(=O)c3cccc4nsnc34)nc2N)cc1	none (no result: E-sel inducer, DENV2 CPE)
COc1cccc(NC(=O)N[C@H]2CC[C@@H](CC(=O)N3CCCCC3)O[C@@H]2CO)c1	DENV2 CPE inconclusive
C[C@H](CO)N1C[C@H](C)[C@@H](CN(C)Cc2ccccc2)Oc2c(NS(=O)(=O)c3ccc(Cl)cc3)cccc2C1=O	none
O=C(Cc1ccc(Br)cc1)c1ccc(O)cc1O	none (no result: E-sel inducer, DENV2 CPE)
NC(=O)CCn1c(C(=O)c2ccc(Cl)cc2)c2ccccc2[n+]1[O-]	none (no result: C2C12 statin, DENV2 CPE)
C[C@@H]1CCCCO[C@@H](CN(C)C(=O)CCCN(C)C)[C@@H](C)CN([C@@H](C)CO)C(=O)c2cc(NS(=O)(=O)c3ccccc3)ccc2O1	none (no result: C2C12 statin)
N#C[C@@H]1[C@H](c2ccccc2C2=CCCCC2)[C@H](CO)N1C(=O)CN1CCOCC1	none (no result: C2C12 statin)
C[C@H](CO)N1C[C@H](C)[C@H](CN(C)Cc2ccc3c(c2)OCO3)Oc2ccc(NS(=O)(=O)c3cccs3)cc2CC1=O	none
CCC/C(=C1/c2ccccc2C(=O)N1c1ccccc1)c1ccc2c(c1)OCCO2	C2C12 statin 115
O=C(N[C@@H]1C=C[C@H](CC(=O)N2CCN(c3ccccc3)CC2)O[C@H]1CO)c1ccccc1	none
CCCc1nnc(SCC(=O)Nc2ccc3c(c2)OCCO3)n1CCOC	none (no result: E-sel inducer)
C[C@H](CO)N1C[C@H](C)[C@H](CN(C)Cc2ccc(-c3ccccc3)cc2)Oc2c(NC(=O)Nc3ccc4c(c3)OCO4)cccc2C1=O	DENV2 CPE 20.8 (no result: C2C12 statin)
Cc1noc(C)c1NC(=O)N(C)C[C@H]1Oc2ccc(NS(=O)(=O)c3cn(C)cn3)cc2CC(=O)N([C@H](C)CO)C[C@@H]1C	DENV2 CPE 48 (no result: E-sel inducer)
CC1CC/C(=C\c2ccc3c(c2)OCO3)C(=O)/C1=C/c1ccc2c(c1)OCO2 (centres undefined)	C2C12 statin 206.9 (no result: E-sel inducer, DENV2 CPE)
Cc1ccn2c(NC3CCCCC3)c(-c3ccc(SC4CCCCC4)cc3)nc2c1	DENV2 CPE 37.2 (no result: C2C12 statin)
COc1ccccc1CC1(C)C(=O)Nc2ccc(S(=O)(=O)NC3CCCCC3)cc21 (centres undefined)	DENV2 CPE inconclusive
C[C@H]1CN([C@@H](C)CO)C(=O)c2cc(NC(=O)Nc3cccc4ccccc34)ccc2O[C@@H]1CN(C)Cc1ccc(-c2ccccc2)cc1	none
O=C(C[C@@H]1C=C[C@@H](NC(=O)c2ccncc2)[C@H](CO)O1)Nc1ccccc1	DENV2 CPE 34.7 (no result: C2C12 statin)
COc1ccc(NC(=O)Nc2ccc3c(c2)C(=O)N([C@@H](C)CO)C[C@@H](C)[C@@H](CN(C)C(=O)Nc2c(C)noc2C)O3)cc1	none
COCC(=O)N(C)C[C@@H]1Oc2ncc(-c3ccc(C#N)cc3)cc2C(=O)N([C@@H](C)CO)C[C@H]1C	none
C[C@@H]1CCCCO[C@H](CN(C)C(=O)CCCN(C)C)[C@@H](C)CN([C@H](C)CO)C(=O)c2cc(NC(=O)Nc3ccc(F)cc3)ccc2O1	DENV2 CPE 37.1 (no result: C2C12 statin)
CCc1cc(=O)oc2cc(C)cc(OCC(=O)NC(Cc3c[nH]c4ccc(O)cc34)C(=O)O)c12 (centres undefined)	none (no result: E-sel inducer)
CN(C)C(=O)c1cccc(-c2ccc3c(c2)[C@H]2[C@H](CCN2C(=O)C2CCCCC2)[C@@H](CO)N3)c1	none
O=[N+]([O-])c1ccccc1N=Nc1ccc(O)cc1O	none
Cc1cccc(C)c1-n1c(C)cc(/C=N\Nc2ccc([N+](=O)[O-])cn2)c1C	C2C12 statin 163.3 (no result: E-sel inducer, DENV2 CPE)
COc1ccc(OC(=O)N(C)C[C@@H]2OCc3cn(nn3)CCCC(=O)N([C@H](C)CO)C[C@H]2C)cc1	none
C[C@@H]1CN([C@H](C)CO)C(=O)c2cccc(NS(=O)(=O)c3ccccc3)c2O[C@H]1CN(C)C(=O)Nc1ccc(C(F)(F)F)cc1	none
COC(=O)Cn1cc(C(=O)OC)c2ccccc21	C2C12 statin 98 (no result: E-sel inducer, DENV2 CPE)
CN(C)C(=O)c1cccc(-c2ccc([C@@H]3[C@H](CO)N4C(=O)CN(C(=O)C5CCC5)C[C@@H]34)cc2)c1	none (no result: C2C12 statin)
O=C(NCc1cccc(Cl)c1)c1cnn2c1NC(c1ccco1)CC2C(F)(F)F (centres undefined)	none (no result: E-sel inducer, DENV2 CPE)
O=C(O)[C@@H]1[C@@H](CO)[C@@H]2Cn3c(ccc(/C=C/c4ccccc4)c3=O)[C@@H]2N1C(=O)c1cnccn1	none
COC(=O)c1cc(COC(=O)c2ccc(OC)c(S(=O)(=O)N3CCCC3)c2)oc1C	C2C12 statin 90 (no result: E-sel inducer, DENV2 CPE)
CCCC#Cc1ccc([C@@H]2[C@H]3CN(C(=O)NC4CCCC4)CC(=O)N3[C@H]2CO)cc1	DENV2 CPE 22 (no result: C2C12 statin)
O=C(C1=C[C@@H](c2ccccc2)C[C@@H](OCc2ccc(CO)cc2)O1)N1CCCC1	none (no result: E-sel inducer, C2C12 statin)
CC(C)(C)OC(=O)NCCCCCNC(=O)c1[nH]cnc1C(=O)N[C@@H](Cc1ccccc1)C(=O)OCc1ccccc1	C2C12 statin 131.9
N#C[C@@H]1[C@H](c2ccccc2C2=CCCC2)[C@H](CO)N1C(=O)NC1CCCC1	none (no result: C2C12 statin)
COc1ccc2c3c(n(C)c2c1)[C@H](CO)N(CC1CC1)CC31CCN(C(=O)CN2CCOCC2)CC1	none (no result: C2C12 statin)
C[C@@H]1CN([C@H](C)CO)C(=O)c2cc(NS(=O)(=O)c3ccc(F)cc3)ccc2O[C@H]1CN(C)S(=O)(=O)c1cccs1	none
Cc1noc(C)c1NC(=O)N(C)C[C@@H]1Oc2ccc(NC(=O)CCC(F)(F)F)cc2CC(=O)N([C@H](C)CO)C[C@H]1C	none
C[C@@]12C(=O)N(CCc3c[nH]c4ccccc34)CC(=O)N1[C@H]1c3ccccc3OC[C@@H]1[C@@H]2c1ccccc1	DENV2 CPE 53.6
COc1cccc(NC(=O)N(C)C[C@H]2OCc3cnnn3CCCC(=O)N([C@H](C)CO)C[C@H]2C)c1	none
N#C[C@@H]1[C@@H](c2ccccc2C2=CCCCC2)[C@@H](CO)N1C(=O)NC1CCCC1	none (no result: C2C12 statin)
CCN1[C@@H]2c3ccc(-c4cccnc4)c(=O)n3C[C@H]1[C@H](CO)[C@H]2C(=O)NC1CCCCC1	none
COc1ccc(-c2noc3c2-c2nc(-c4ccccc4)sc2CC3)cc1	none
O=C(C[C@@H]1CC[C@@H](NC(=O)CN2CCOCC2)[C@@H](CO)O1)NC1CCCCC1	none
O=C(CN(CC1CCCO1)C(=O)CNS(=O)(=O)c1ccc(F)cc1)NCc1ccc(F)cc1 (centres undefined)	none (no result: E-sel inducer)
CCCN(C)C[C@H]1Oc2cc(C#CCN(C)C)ccc2S(=O)(=O)N([C@@H](C)CO)C[C@H]1C	DENV2 CPE inconclusive

Screening results as filed in PubChem.
